Measured values published in ChEMBL document CHEMBL3734666, “Lipophilic vancomycin aglycon dimer with high activity against vancomycin-resistant bacteria” (2015).
Converted amounts (≈) assume the structure as drawn. The source made the active and inactive calls. The calls are words filed in the database; no cut-off is given here.

Columns and labels:
[1] = test system: Staphylococcus aureus; experiment: Bactericidal activity against methicillin-resistant Staphylococcus aureus ATCC 33591 assessed as reduction in bacterial burden at 4 uM measured within 3 hrs by time-kill assay; type: functional
Method in brief: (§1)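 Time-kill assay on MRSA starting near 8log₁₀ CFU/mL, with compound at 2 and 4 µM. Viable counts were taken over 24 h, including a 3 h point, with a detection limit of <50 CFU/mL.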

[2] = test system: Enterococcus faecium; experiment: Antibacterial activity against vancomycin-resistant Enterococcus faecium ATCC 51559 after 24 hrs by broth micro dilution assay; type: functional; conditions: ATCC 51559, 24 h
Method in brief: (§2)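 MIC read against vancomycin-sensitive staphylococci (MSSA, MRSA) and enterococci (VSE), plus vancomycin-resistant staphylococci (VISA) and enterococci (VRE).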

[3] = Binding affinity to N,N'-diacetyl-Lys-D-Ala-D-Lac (unknown origin) by UV-difference spectroscopy
Method in brief: (§3)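 Binding constants (Ka) measured by UV-difference spectroscopy with the model ligands N,N′-diacetyl-Lys-D-Ala-D-Ala (sensitive) and N,N′-diacetyl-Lys-D-Ala-D-Lac (resistant).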

[4] = test system: Staphylococcus aureus; experiment: Antibacterial activity against vancomycin-intermediate-resistant Staphylococcus aureus […] after 24 hrs by broth micro dilution assay; type: functional; method in brief: as §2
[5] = test system: Enterococcus faecium; experiment: Antibacterial activity against vancomycin-sensitive Enterococcus faecium after 24 hrs by broth micro dilution assay; type: functional
[6] = test system: Staphylococcus aureus; experiment: Antibacterial activity against methicillin-resistant Staphylococcus aureus ATCC 33591 after 24 hrs by broth micro dilution assay; type: functional; conditions: ATCC 33591, 24 h; method in brief: as §2
[7] = test system: Staphylococcus aureus; experiment: Bactericidal activity against methicillin-resistant Staphylococcus aureus ATCC 33591 assessed as reduction in bacterial burden at 4 uM measured within 24 hrs by time-kill assay; type: functional, organism-based; method in brief: as §1
[8] = test system: Staphylococcus aureus; experiment: Antibacterial activity against methicillin-sensitive Staphylococcus aureus after 24 hrs by broth micro dilution assay; type: functional; method in brief: as §2
[9] = test system: Staphylococcus aureus; experiment: Antibacterial activity against methicillin-resistant Staphylococcus aureus ATCC 33591 infected in human whole blood assessed as bacterial burden at 2 uM after 3 hrs (reference value: 7.0 log10 CFU/ml); type: functional
[10] = Binding affinity to N,N'-diacetyl-Lys-D-Ala-D-Ala (unknown origin) by UV-difference spectroscopy; method in brief: as §3
[11] = test system: Enterococcus faecium; experiment: Inhibition of peptidoglycan biosynthesis in vancomycin-resistant Enterococcus faecium ATCC 51559 assessed as accumulation of UDP-MurNAc-pp at 5 uM after 60 mins by mass spectrometric analysis; type: functional, organism-based
[12] = test system: Staphylococcus aureus; experiment: Bacteriostatic activity against methicillin-resistant Staphylococcus aureus ATCC 33591 at 2 to 4 uM measured within 6 hrs; type: functional, organism-based
[13] = test system: Staphylococcus aureus; experiment: Antibacterial activity against methicillin-resistant Staphylococcus aureus ATCC 33591 infected in human whole blood assessed as bacterial burden at 4 uM after 3 hrs (reference value: 7.0 log10 CFU/ml); type: functional
[14] = test system: Staphylococcus aureus; experiment: Bacteriostatic activity against methicillin-resistant Staphylococcus aureus ATCC 33591 at 2 to 4 uM measured after 6 hrs; type: functional, organism-based

Row | SMILES | Activity [1] | MIC [2] | Ka [3] | MIC [4] | MIC [5] | MIC [6] | Activity [7] | MIC [8] | Activity [9] | Ka [10] | inhibition [11] | Activity [12] | Activity [13] | Activity [14]
1 | CCCCCCCCN(CCCNC(=O)[C@H]1NC(=O)[C@@H]2NC(=O)[C@@H](NC(=O)[C@H]3NC(=O)[C@@H](CC(N)=O)NC(=O)[C@@H](NC(=O)[C@@H](CC(C)C)NC)[C@@H](O)c4ccc(c(Cl)c4)Oc4cc3cc(c4O)Oc3ccc(cc3Cl)[C@@H]2O)c2ccc(O)c(c2)-c2c(O)cc(O)cc21)CCCNC(=O)[C@@H]1NC(=O)[C@H]2NC(=O)[C@H](NC(=O)[C@@H]3NC(=O)[C@H](CC(N)=O)NC(=O)[C@H](NC(=O)[C@@H](CC(C)C)NC)[C@H](O)c4ccc(c(Cl)c4)Oc4cc3cc(c4O)Oc3ccc(cc3Cl)[C@H]2O)c2ccc(O)c(c2)-c2c(O)cc(O)cc21 | 3 log10CFU/ml | 2.5 µM (≈ 6.24 µg/mL) | 5.7 ×10³ /M | 0.6 µM (≈ 1.5 µg/mL) | 0.5 µM (≈ 1.25 µg/mL) | 0.6 µM (≈ 1.5 µg/mL) | Active | 0.6 µM (≈ 1.5 µg/mL) | 4.5 log10CFU/ml | 1 ×10⁵ /M | Active | – | – | –
2 | CN[C@H](CC(C)C)C(=O)N[C@@H]1C(=O)N[C@H](CC(N)=O)C(=O)N[C@@H]2C(=O)N[C@@H]3C(=O)N[C@@H](C(=O)N[C@H](C(=O)NCCC[N+](C)(C)CCCCCCCC[N+](C)(C)CCCNC(=O)[C@H]4NC(=O)[C@@H]5NC(=O)[C@@H](NC(=O)[C@H]6NC(=O)[C@@H](CC(N)=O)NC(=O)[C@@H](NC(=O)[C@@H](CC(C)C)NC)[C@@H](O)c7ccc(c(Cl)c7)Oc7cc6cc(c7O)Oc6ccc(cc6Cl)[C@@H]5O)c5ccc(O)c(c5)-c5c(O)cc(O)cc54)c4cc(O)cc(O)c4-c4cc3ccc4O)[C@@H](O)c3ccc(c(Cl)c3)Oc3cc2cc(c3O)Oc2ccc(cc2Cl)[C@@H]1O | – | 48 µM | – | 0.1 µM | 0.05 µM | 0.3 µM | – | 0.2 µM | – | – | – | – | – | –
3 | CCCCCCCCN(CCCNC(=O)[C@H]1NC(=O)[C@H]2NC(=O)[C@H](NC(=O)[C@@H]3NC(=O)[C@H](CC(N)=O)NC(=O)[C@H](NC(=O)[C@@H](CC(C)C)NC)[C@H](O)c4ccc(c(Cl)c4)Oc4cc3cc(c4O)Oc3ccc(cc3Cl)[C@H]2O)c2ccc(O)c(c2)-c2c(O)cc(O)cc21)CCCNC(=O)C(F)(F)F | – | 6.5 µM (≈ 9.52 µg/mL) | – | 0.8 µM (≈ 1.17 µg/mL) | 0.4 µM (≈ 0.586 µg/mL) | 1 µM (≈ 1.47 µg/mL) | – | 0.8 µM (≈ 1.17 µg/mL) | – | – | – | – | – | –
4 | CN[C@H](CC(C)C)C(=O)N[C@@H]1C(=O)N[C@H](CC(N)=O)C(=O)N[C@@H]2C(=O)N[C@@H]3C(=O)N[C@@H](C(=O)N[C@H](C(=O)NCCCCCCCCNC(=O)[C@H]4NC(=O)[C@@H]5NC(=O)[C@@H](NC(=O)[C@H]6NC(=O)[C@@H](CC(N)=O)NC(=O)[C@@H](NC(=O)[C@@H](CC(C)C)NC)[C@@H](O)c7ccc(c(Cl)c7)Oc7cc6cc(c7O)Oc6ccc(cc6Cl)[C@@H]5O)c5ccc(O)c(c5)-c5c(O)cc(O)cc54)c4cc(O)cc(O)c4-c4cc3ccc4O)[C@@H](O)c3ccc(c(Cl)c3)Oc3cc2cc(c3O)Oc2ccc(cc2Cl)[C@@H]1O | – | 25.8 µM (≈ 61.8 µg/mL) | – | 0.2 µM (≈ 0.479 µg/mL) | 0.6 µM (≈ 1.44 µg/mL) | 0.6 µM (≈ 1.44 µg/mL) | – | 0.8 µM (≈ 1.92 µg/mL) | – | – | – | – | – | –
5 | CN[C@H](CC(C)C)C(=O)N[C@H]1C(=O)N[C@@H](CC(N)=O)C(=O)N[C@H]2C(=O)N[C@H]3C(=O)N[C@H](C(=O)N[C@H](C(=O)NCCC[N+](C)(C)CCCCCCCC[N+](C)(C)CCCNC(=O)C(F)(F)F)c4cc(O)cc(O)c4-c4cc3ccc4O)[C@H](O)c3ccc(c(Cl)c3)Oc3cc2cc(c3O)Oc2ccc(cc2Cl)[C@H]1O | – | > 100 µM | – | 0.5 µM | 0.2 µM | 1 µM | – | 1 µM | – | – | – | – | – | –
6 | CN[C@H](CC(C)C)C(=O)N[C@H]1C(=O)N[C@@H](CC(N)=O)C(=O)N[C@H]2C(=O)N[C@H]3C(=O)N[C@H](C(=O)N[C@H](C(=O)NCCCCCCCCNC(=O)C(F)(F)F)c4cc(O)cc(O)c4-c4cc3ccc4O)[C@H](O)c3ccc(c(Cl)c3)Oc3cc2cc(c3O)Oc2ccc(cc2Cl)[C@H]1O | – | 30.5 µM (≈ 41.7 µg/mL) | – | 0.6 µM (≈ 0.82 µg/mL) | 0.6 µM (≈ 0.82 µg/mL) | 2 µM (≈ 2.73 µg/mL) | – | 1 µM (≈ 1.37 µg/mL) | – | – | – | – | – | –
7 | CN[C@@H](CC(C)C)C(=O)N[C@H]1C(=O)N[C@@H](CC(N)=O)C(=O)N[C@H]2C(=O)N[C@H]3C(=O)N[C@H](C(=O)N[C@@H](C(=O)O)c4cc(O)cc(O)c4-c4cc3ccc4O)[C@H](O)c3ccc(c(Cl)c3)Oc3cc2cc(c3O[C@H]2O[C@@H](CO)[C@H](O)[C@@H](O)[C@@H]2O[C@@H]2C[C@@](C)(N)[C@@H](O)[C@@H](C)O2)Oc2ccc(cc2Cl)[C@H]1O | – | 750 µM (≈ 1090 µg/mL) | 5 ×10² /M | 13 µM (≈ 18.8 µg/mL) | 0.6 µM (≈ 0.87 µg/mL) | 0.7 µM (≈ 1.01 µg/mL) | – | 0.6 µM (≈ 0.87 µg/mL) | – | 1 ×10⁵ /M | – | Active | 1 log10CFU/ml | inactive
8 | CN[C@H](CC(C)C)C(=O)N[C@H]1C(=O)N[C@@H](CC(N)=O)C(=O)N[C@H]2C(=O)N[C@H]3C(=O)N[C@H](C(=O)N[C@H](C(=O)O)c4cc(O)cc(O)c4-c4cc3ccc4O)[C@H](O)c3ccc(c(Cl)c3)Oc3cc2cc(c3O)Oc2ccc(cc2Cl)[C@H]1O [VANCOMYCIN AGLYCON] | – | > 100 µM | – | 4 µM (≈ 4.58 µg/mL) | 1.8 µM (≈ 2.06 µg/mL) | 1 µM (≈ 1.14 µg/mL) | – | 1 µM (≈ 1.14 µg/mL) | – | – | – | – | – | –
